Laboratory results: ChEMBL document CHEMBL1144909, “Design, synthesis, and biological evaluation of a series of fluoroquinoanthroxazines with contrasting dual mechanisms of action against topoisomerase II and G-quadruplexes” (J Med Chem, 2003)
Activity calls are given as the source filed them. The rule behind the calls is not given here.

Experiments:
RPMI-8226 [1] = experiment: Cytotoxicity of compound against 8226/S cells; format: functional, Homo sapiens
Procedure, shortened: (§1)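 MTT assay. Exponentially growing cells (1–2 × 10^3 per well) seeded day 0; graded compound concentrations added day 1; on day 4, MTT (1 mg/mL in DPBS) added for 4 h at 37 °C. 8226/S (RPMI 8226 myeloma) and doxorubicin-resistant, topoisomerase II-reduced 8226/DOX1V; MCF7 breast cells. Myeloma values are the mean ± SD of four experiments; IC50 in μM.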

[2] = biological target: T1, DNA polymerase I, thermostable (Thermus aquaticus, UniProt P19821); experiment: Inhibition of Taq DNA polymerase
T1 sequence (P19821 whole entry): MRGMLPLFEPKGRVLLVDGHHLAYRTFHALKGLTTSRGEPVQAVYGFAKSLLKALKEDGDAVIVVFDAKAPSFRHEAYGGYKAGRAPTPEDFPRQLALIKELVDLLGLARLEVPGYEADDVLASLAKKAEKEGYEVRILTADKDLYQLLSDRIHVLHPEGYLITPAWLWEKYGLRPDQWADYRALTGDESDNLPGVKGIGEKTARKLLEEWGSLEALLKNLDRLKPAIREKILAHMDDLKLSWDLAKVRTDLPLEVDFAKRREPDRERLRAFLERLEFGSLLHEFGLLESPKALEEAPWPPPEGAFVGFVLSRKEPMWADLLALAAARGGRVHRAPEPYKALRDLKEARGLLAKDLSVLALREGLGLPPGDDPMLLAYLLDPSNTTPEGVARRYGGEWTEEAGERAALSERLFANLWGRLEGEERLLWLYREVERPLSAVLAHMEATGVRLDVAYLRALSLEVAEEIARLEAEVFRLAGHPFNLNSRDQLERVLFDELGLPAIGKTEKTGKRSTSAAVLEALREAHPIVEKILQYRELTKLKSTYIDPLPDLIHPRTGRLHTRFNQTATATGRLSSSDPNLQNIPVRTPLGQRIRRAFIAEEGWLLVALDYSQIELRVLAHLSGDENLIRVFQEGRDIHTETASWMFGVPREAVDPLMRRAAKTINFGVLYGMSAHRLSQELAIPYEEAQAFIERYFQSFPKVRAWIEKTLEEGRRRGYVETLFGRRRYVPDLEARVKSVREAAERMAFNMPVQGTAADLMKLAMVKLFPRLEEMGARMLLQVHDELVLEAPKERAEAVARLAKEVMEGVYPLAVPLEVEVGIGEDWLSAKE

RPMI-8226 [3] = experiment: Cytotoxicity of compound against 8226/DOX1V cells; format: functional, Homo sapiens; procedure, shortened: as §1
[4] = biological target: T2, DNA topoisomerase II (Homo sapiens) (UniProt P11388+Q02880); experiment: Inhibition against decatenation activity of DNA topoisomerase II at a concentration of 100 uM; format: protein assay
Procedure, shortened: (§2)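 Human topoisomerase II (2 units) was then added for 30 min at 37 °C. Sarkosyl stop; products resolved on 1% agarose with ethidium bromide; decatenated kDNA quantified by densitometry.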

MCF7 = experiment: Cytotoxicity of compound was tested against MCF-7 breast cancer cells; format: functional, cell-based; settings: Homo sapiens; procedure, shortened: as §1
[5] = Ratio of cytotoxicity of DOX1V/S cells; format: functional
Procedure, shortened: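 Ratio of IC50 in 8226/DOX1V (doxorubicin-resistant, reduced topoisomerase II) to IC50 in parental 8226/S. Both IC50s come from a 3-day MTT assay, each the mean of four experiments.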

[6] = biological target: T1, DNA polymerase I, thermostable; experiment: Inhibition of Taq DNA polymerase by TRAP assay
[7] = biological target: T2, DNA topoisomerase II (Homo sapiens); experiment: Inhibition against decatenation activity of DNA topoisomerase II at a concentration of 3.2 uM; format: protein assay; procedure, shortened: as §2

## N[C@@H]1CCN(c2c(F)cc3c(=O)c(C(=O)O)cn4c3c2Oc2cc3c(ccc5ccccc53)cc2-4)C1
RPMI-8226 [1]
  Average: 5.46 µM
[2]
  IC50: 2.4 µM
RPMI-8226 [3]
  Average: >10 µM
[4]
  inhibition: inactive
MCF7
  IC50: 4.3 µM

## N[C@H]1CCN(c2c(F)cc3c(=O)c(C(=O)O)cn4c3c2Oc2cc3c(ccc5ccccc53)cc2-4)C1
RPMI-8226 [1]
  Average: >10 µM
[2]
  IC50: 5.7 µM
RPMI-8226 [3]
  Average: >10 µM
[4]
  inhibition: inactive
MCF7
  IC50: 14.2 µM

## N[C@H]1CCN(c2c(F)cc3c(=O)c(C(=O)O)cn4c3c2Oc2c-4ccc3c2ccc2ccccc23)C1
RPMI-8226 [1]
  Average: 0.69 µM
[5]
  Ratio: 4.02
[2]
  IC50: 0.67 µM
RPMI-8226 [3]
  Average: 2.775 µM
[4]
  inhibition: inactive
MCF7
  IC50: 1.1 µM
[6]
  IC50: 21 µM

## N[C@@H]1CCN(c2c(F)cc3c(=O)c(C(=O)O)cn4c3c2Oc2c-4ccc3c2ccc2ccccc23)C1
RPMI-8226 [1]
  Average: 0.324 µM
[5]
  Ratio: 1.55
[2]
  IC50: 0.06 µM
RPMI-8226 [3]
  Average: 0.501 µM
[4]
  inhibition: inactive
MCF7
  IC50: 0.46 µM
[6]
  IC50: 5.6 µM

## N[C@H]1CCN(c2c(F)cc3c(=O)c(C(=O)O)cn4c3c2Oc2ccccc2-4)C1
[7]
  inhibition: 50%

## COc1cccc2c1C(=O)c1c(O)c3c(c(O)c1C2=O)C[C@@](O)(C(=O)CO)C[C@@H]3O[C@H]1C[C@H](N)[C@H](O)[C@H](C)O1 [DOXORUBICIN]
RPMI-8226 [1]
  Average: 0.037 µM
[5]
  Ratio: 8.65
RPMI-8226 [3]
  Average: 0.32 µM
